Data as given in ChEMBL document CHEMBL1149455, “Structure-activity relationship study of 1,4-dihydropyridine derivatives blocking N-type calcium channels” (Bioorg Med Chem Lett, 2006).

Assays:
[1] = target: Voltage-dependent N-type calcium channel subunit alpha-1B (Homo sapiens, UniProt Q00975); assay: Inhibitory activity against N-type calcium channel by calcium influx into IMR32 cells; assay type: functional, cell-based, IMR-32
[2] = target: Voltage-gated L-type calcium channel (Rattus norvegicus, UniProt P22002+Q02485+P27732); assay: Inhibitory activity against L-type calcium channel in SD rat thoracic aorta by Magnus method; assay type: functional, tissue-based
Method in brief: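 Aortic ring held at 2 g resting tension and equilibrated 1 h. It was then exposed to high-K⁺ solution and then Tyrode's solution, 45 min each, and returned to high-K⁺. After maximal contraction, compound was added cumulatively at 90-min intervals to 10⁻⁹, 10⁻⁸, 10⁻⁷ and 10⁻⁶ M. IC50 was derived from inhibition of the K⁺-induced contraction.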

[3] = test system: Rattus norvegicus; assay: Analgesic effect in rat following foot-pad injection of formalin at 30 mg/kg, po; assay type: functional

Voltage-dependent N-type calcium channel subunit alpha-1B, sequence (Q00975 whole entry): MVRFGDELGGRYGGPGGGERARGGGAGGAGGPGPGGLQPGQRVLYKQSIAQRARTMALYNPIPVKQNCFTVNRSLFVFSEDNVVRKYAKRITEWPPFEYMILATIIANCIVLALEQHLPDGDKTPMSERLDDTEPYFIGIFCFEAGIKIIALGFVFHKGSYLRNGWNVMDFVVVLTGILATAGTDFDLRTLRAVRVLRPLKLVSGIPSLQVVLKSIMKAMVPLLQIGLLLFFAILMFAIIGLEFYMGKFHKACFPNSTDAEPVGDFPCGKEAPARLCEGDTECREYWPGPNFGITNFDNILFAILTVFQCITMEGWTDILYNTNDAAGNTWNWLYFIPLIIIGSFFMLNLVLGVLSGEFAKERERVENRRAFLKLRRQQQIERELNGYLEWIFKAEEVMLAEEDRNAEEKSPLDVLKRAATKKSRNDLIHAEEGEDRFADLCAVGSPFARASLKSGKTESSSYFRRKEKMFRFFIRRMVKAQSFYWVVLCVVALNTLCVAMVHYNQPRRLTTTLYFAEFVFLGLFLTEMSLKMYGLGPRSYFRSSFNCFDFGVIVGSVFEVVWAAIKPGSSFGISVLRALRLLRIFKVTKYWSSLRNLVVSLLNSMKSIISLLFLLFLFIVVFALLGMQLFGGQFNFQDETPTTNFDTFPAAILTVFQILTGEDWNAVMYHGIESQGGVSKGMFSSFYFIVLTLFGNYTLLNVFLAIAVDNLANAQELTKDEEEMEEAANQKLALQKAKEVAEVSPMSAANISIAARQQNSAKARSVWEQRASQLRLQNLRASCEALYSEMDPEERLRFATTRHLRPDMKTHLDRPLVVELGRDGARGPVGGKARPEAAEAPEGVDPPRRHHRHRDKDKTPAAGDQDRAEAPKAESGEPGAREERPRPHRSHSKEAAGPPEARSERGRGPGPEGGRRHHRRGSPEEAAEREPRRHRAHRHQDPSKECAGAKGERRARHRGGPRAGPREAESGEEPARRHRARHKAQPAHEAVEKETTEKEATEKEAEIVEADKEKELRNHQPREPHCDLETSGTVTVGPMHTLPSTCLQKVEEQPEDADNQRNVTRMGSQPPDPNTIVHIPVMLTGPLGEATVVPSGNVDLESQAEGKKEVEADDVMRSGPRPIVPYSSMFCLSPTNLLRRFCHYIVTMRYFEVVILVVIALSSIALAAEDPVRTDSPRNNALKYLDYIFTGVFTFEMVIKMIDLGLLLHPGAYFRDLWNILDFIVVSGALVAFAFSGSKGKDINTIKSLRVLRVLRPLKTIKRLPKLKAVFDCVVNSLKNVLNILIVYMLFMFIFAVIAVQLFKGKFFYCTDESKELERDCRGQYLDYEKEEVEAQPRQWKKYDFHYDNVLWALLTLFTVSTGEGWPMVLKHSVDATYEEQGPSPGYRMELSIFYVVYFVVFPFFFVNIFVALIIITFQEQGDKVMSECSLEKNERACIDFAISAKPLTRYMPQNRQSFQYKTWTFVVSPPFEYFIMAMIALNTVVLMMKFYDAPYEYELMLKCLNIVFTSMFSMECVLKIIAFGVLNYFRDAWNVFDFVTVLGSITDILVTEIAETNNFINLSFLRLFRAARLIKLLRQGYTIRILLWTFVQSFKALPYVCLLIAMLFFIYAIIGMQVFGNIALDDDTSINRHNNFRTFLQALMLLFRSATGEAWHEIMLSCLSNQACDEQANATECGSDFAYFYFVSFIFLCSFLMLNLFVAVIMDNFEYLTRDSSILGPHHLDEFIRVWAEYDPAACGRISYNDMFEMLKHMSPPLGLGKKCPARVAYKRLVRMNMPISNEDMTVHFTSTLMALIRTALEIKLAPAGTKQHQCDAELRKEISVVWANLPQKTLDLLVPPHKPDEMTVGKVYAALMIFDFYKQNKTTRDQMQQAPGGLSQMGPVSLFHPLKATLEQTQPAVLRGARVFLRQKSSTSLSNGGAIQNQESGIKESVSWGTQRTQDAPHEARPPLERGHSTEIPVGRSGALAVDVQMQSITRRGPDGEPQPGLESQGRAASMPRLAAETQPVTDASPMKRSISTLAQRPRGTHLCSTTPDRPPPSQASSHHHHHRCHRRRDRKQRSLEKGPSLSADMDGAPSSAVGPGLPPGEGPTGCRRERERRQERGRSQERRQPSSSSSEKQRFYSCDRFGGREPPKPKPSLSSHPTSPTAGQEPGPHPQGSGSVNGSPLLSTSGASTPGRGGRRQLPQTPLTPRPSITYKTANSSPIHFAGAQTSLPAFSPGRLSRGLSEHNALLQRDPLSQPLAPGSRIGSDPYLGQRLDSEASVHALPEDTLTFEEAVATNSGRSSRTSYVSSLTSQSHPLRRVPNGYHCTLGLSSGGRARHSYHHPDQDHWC

Row | Structure (SMILES) | IC50 [1] [nM] | IC50 [2] [nM] | inhibition in vivo at 30 mg/kg [3] [%]
1 | CC1=NC(C)=C(C(=O)O)C(c2cccc(Cl)c2)/C1=C(\O)OCC(=O)Nc1ccccc1 (stereo unspecified) | 28000 | 50 | –
2 | CC1=NC(C)=C(C(=O)O)C(c2ccc([N+](=O)[O-])cc2)/C1=C(\O)OC/C=C/c1ccccc1 (stereo unspecified) | 21000 | 1600 | –
3 | COC(=O)c1cccc(C2C(C(=O)O)=C(C)N=C(C)/C2=C(/O)OC/C=C/c2ccccc2)c1 (stereo unspecified) | 4600 | 4400 | –
4 | CC1=NC(C)=C(C(=O)O)C(c2cccc(Cl)c2)/C1=C(\O)OC/C=C/c1ccccc1 (stereo unspecified) | 1000 | 20 | –
5 | CC1=C(C(=O)O)C(c2cccc(Cl)c2)C(C(=O)OCCC(c2ccccc2)c2ccccc2)=C(C(F)(F)F)N1 (stereo unspecified) | 1700 | 1800 | 46
6 | CC1=C(C(=O)O)C(c2cccc(Cl)c2)C(C(=O)NC/C=C/c2ccccc2)=C(C)N1 (stereo unspecified) | 4500 | 850 | –
7 | CC1=C(C(=O)O)C(c2cccc([N+](=O)[O-])c2)C(C(=O)OC/C=C/c2ccccc2)=C(C)N1 (stereo unspecified) | 3500 | 46 | –
8 | CC1=NC(C)=C(C(=O)O)C(c2cccc(I)c2)/C1=C(\O)OC/C=C/c1ccccc1 (stereo unspecified) | 1700 | 13 | –
9 | CC1=NC(C)=C(C(=O)O)C(c2cccc(C)c2)/C1=C(\O)OC/C=C/c1ccccc1 (stereo unspecified) | 1800 | 76 | –
10 | CC1=NC(C)=C(C(=O)O)C(c2cccc(Cl)c2)/C1=C(\O)OC/C=C/c1ccc(C)cc1 (stereo unspecified) | 890 | 6.8 | –
11 | CC1=NC(C)=C(C(=O)O)C(c2cccc(Cl)c2)/C1=C(\O)OC/C=C/c1ccncc1 (stereo unspecified) | 6200 | 320 | –
12 | CC1=NC(C)=C(C(=O)O)C(c2cccc(F)c2)/C1=C(\O)OC/C=C/c1ccccc1 (stereo unspecified) | 1300 | 20 | –
13 | CC1=NC(C)=C(C(=O)O)C(c2cccc(Cl)c2)/C1=C(\O)OCCC(c1ccccc1)c1ccccc1 (stereo unspecified) | 1100 | 360 | –
14 | CC1=NC(C)=C(C(=O)O)C(c2cccc(Cl)c2)/C1=C(\O)OCC=C(c1ccccc1)c1ccccc1 (stereo unspecified) | 3900 | 200 | –
15 | CC1=NC(C)=C(C(=O)O)C(c2cccnc2)/C1=C(\O)OC/C=C/c1ccccc1 (stereo unspecified) | 24000 | 190 | –
16 | COCCOC(=O)C1=C(C)NC(C)=C(C(=O)OC/C=C/c2ccccc2)C1c1cccc([N+](=O)[O-])c1 (stereo unspecified) [CILNIDIPINE] | 1600 | 1.1 | 46
17 | CC1=NC(C)=C(C(=O)O)C(c2ccoc2)/C1=C(\O)OC/C=C/c1ccccc1 (stereo unspecified) | 11000 | 130 | –
18 | CC1=NC(C)=C(C(=O)O)C(c2cccc(Cl)c2)/C1=C(\O)OCc1ccc2ccccc2c1 (stereo unspecified) | 3900 | 14 | –
19 | CC1=NC(C)=C(C(=O)O)C(c2cccc(Cl)c2)/C1=C(\O)OC/C(C)=C/c1ccccc1 (stereo unspecified) | 680 | 2.8 | –
20 | CC1=NC(C)=C(C(=O)O)C(c2cccc(Cl)c2)/C1=C(\O)OCCC(c1ccccn1)c1ccccn1 (stereo unspecified) | 10000 | 1600 | –
21 | CC1=NC(C)=C(C(=O)O)C(c2cccc(C(=O)O)c2)/C1=C(\O)OC/C=C/c1ccccc1 (stereo unspecified) | 37000 | > 10000 | –
22 | CC1=NC(C)=C(C(=O)O)C(c2ccccc2[N+](=O)[O-])/C1=C(\O)OC/C=C/c1ccccc1 (stereo unspecified) | 37000 | 31 | –
23 | CC1=NC(C)=C(C(=O)O)C(c2cccc(Br)c2)/C1=C(\O)OC/C=C/c1ccccc1 (stereo unspecified) | 790 | 10 | –
24 | CC1=NC(C)=C(C(=O)O)C(c2cccc(Cl)c2)/C1=C(\O)OC/C=C/C1CCCCC1 (stereo unspecified) | 830 | 3.7 | –
25 | CC1=NC(C)=C(C(=O)O)C(c2cccc(Cl)c2)/C1=C(\O)OC/C=C/c1ccc(Cl)cc1 (stereo unspecified) | 1500 | 5.8 | –
26 | CC1=NC(C)=C(C(=O)O)C(c2ccccc2)/C1=C(\O)OC/C=C/c1ccccc1 (stereo unspecified) | 2000 | 9 | –
27 | CC1=NC(C)=C(C(=O)O)C(c2ccsc2)/C1=C(\O)OC/C=C/c1ccccc1 (stereo unspecified) | 2900 | 44 | –
